{"source": "paper PMC10233671", "about": "(ACS Omega, 2023)", "key": {"[1]": {"molecular_target": "bovine mitochondrial cytochrome bc1 (complex III) (Bos taurus, UniProt P00157)", "assay": "Oxygen consumption assay with bovine heart sub-mitochondrial particles", "assay_type": "biochemical"}, "[2]": {"molecular_target": "T1, mitochondrial CIII2 (cytochrome bc1) (Candida albicans, UniProt P0C8L0)", "T1 sequence (P0C8L0 1-387)": "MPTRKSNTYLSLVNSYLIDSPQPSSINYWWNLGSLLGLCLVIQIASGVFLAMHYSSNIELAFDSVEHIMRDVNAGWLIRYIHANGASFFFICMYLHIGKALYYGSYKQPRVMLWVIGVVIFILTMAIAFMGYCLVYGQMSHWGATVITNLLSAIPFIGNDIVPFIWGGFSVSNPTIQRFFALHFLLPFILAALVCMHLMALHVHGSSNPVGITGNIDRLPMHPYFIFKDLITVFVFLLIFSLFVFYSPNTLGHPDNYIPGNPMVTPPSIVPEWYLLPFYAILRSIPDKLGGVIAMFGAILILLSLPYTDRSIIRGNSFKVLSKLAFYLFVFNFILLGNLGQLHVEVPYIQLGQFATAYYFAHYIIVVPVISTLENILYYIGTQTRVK", "assay": "C. albicans complex III activity assay", "assay_type": "biochemical", "details": "10 and 1 μM"}, "Mtb H37Rv": {"system": "Mtb H37Rv", "details": "reported value; cited from earlier work"}, "mitochondrial complex I": {"molecular_target": "mitochondrial complex I (Bos taurus, UniProt P03887+P17694+P42026)", "sequence (P03887 whole entry)": "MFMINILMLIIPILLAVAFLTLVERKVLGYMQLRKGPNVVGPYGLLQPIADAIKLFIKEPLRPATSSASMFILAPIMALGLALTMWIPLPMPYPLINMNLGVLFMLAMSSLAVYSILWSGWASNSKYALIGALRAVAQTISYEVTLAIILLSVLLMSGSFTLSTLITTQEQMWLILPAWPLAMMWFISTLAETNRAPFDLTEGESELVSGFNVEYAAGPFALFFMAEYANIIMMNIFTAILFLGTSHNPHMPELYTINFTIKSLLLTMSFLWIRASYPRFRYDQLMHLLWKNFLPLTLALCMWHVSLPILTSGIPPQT", "sequence (P42026 38-216)": "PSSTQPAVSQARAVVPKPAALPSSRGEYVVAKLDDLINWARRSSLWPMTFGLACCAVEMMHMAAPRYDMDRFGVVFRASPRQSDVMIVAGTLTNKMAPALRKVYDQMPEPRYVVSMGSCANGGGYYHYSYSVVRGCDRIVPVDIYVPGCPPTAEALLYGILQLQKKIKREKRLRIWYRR", "sequence (P17694 34-463)": "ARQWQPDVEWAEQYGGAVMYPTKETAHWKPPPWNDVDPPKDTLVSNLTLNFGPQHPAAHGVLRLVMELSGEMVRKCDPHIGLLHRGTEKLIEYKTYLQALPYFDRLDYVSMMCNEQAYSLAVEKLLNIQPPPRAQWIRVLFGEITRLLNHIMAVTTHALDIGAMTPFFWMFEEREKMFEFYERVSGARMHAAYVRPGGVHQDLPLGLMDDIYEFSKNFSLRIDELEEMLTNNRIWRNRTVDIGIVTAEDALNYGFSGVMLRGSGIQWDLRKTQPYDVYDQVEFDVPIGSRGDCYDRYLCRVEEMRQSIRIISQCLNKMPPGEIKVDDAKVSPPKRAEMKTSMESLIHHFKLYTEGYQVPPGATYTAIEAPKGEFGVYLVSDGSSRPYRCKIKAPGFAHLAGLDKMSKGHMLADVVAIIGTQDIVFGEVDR", "assay": "Bos taurus complex I activity assay", "assay_type": "biochemical", "details": "10 μM, SMPs", "in_short": "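Complex I from bovine heart sub-mitochondrial particles, prepared at 4 °C from isolated mitochondria and cleared at 16,000g. In a 96-well plate, SMPs were mixed with 10 μM test compound or positive control (rotenone, antimycin A or KCN). The reaction was started by injecting 200 μM NADH. NADH oxidation was followed at 340 nm for 8 min.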"}, "Msmeg CIII2CIV2": {"molecular_target": "Msmeg CIII2CIV2 (Mycolicibacterium smegmatis, UniProt A0R052+I7GD61)", "assay": "Oxygen consumption assay with purified CIII2CIV2", "assay_type": "biochemical, Mycobacterium smegmatis"}, "[3]": {"details": "cited from earlier work"}, "[4]": {"system": "viable mycobacteria in the sputum", "details": "phase 2a multiple-dose trial; cited from earlier work"}}}
{"compound": "CCc1nc2ccc(Cl)cn2c1C(=O)NCc1ccc(N2CCC(c3ccc(OC(F)(F)F)cc3)CC2)cc1", "note": "[Compound Q203]", "values": [{"measurement": "activity against bovine mitochondrial cytochrome bc1", "setting": "[1]", "value": "did not show activity"}, {"measurement": "inhibition in SMPs", "setting": "[1]; 1 μM", "value": "no inhibition was detected"}, {"measurement": "inhibition in SMPs", "setting": "[1]; 10 μM", "value": "some inhibition"}, {"measurement": "inhibition at 10 µM", "setting": "[1]; read-out: inhibition of complex III in SMPs", "value": 80, "unit": "%"}, {"measurement": "inhibition of purified C. albicans CIII2", "setting": "[2]", "value": "No inhibition was observed"}, {"measurement": "MIC50", "setting": "Mtb H37Rv", "value": 2.7, "unit": "nM"}, {"measurement": "inhibition of / binding to mitochondrial complex I", "setting": "mitochondrial complex I", "value": "do not inhibit"}, {"measurement": "IC50", "setting": "Msmeg CIII2CIV2", "value": "99 ± 32", "unit": "nM"}, {"measurement": "half-life", "setting": "[3]", "value": "13.38 ± 9.4704", "unit": "days"}, {"measurement": "early bactericidal activity", "setting": "[4]", "value": "dose-dependent reduction in the load of viable mycobacteria in the sputum"}]}
